ChEMBL document CHEMBL1123429, “Influence of alkyl chain ramification on estradiol receptor binding affinity and intrinsic activity of 1,2-dialkylated 1,2-bis(4- or 3-hydroxyphenyl)ethane estrogens and antiestrogens” (J Med Chem, 1986)
Each block holds one compound with its values, some of them ahead of it.

Tests used:
[1] = biological target: Estrogen receptor (Bos taurus) (UniProt Q9XSB5+P49884); assay: Relative binding affinity (RBA) for calf uterine estrogen receptor; assay type: protein assay
How it was run: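 Displacement of [³H]estradiol from calf uterine cytosol; incubated 16 h at 4 °C. Dextran-coated charcoal stops incubation; after centrifugation, supernatant radioactivity counted. Six competitor concentrations spanning 50% competition; % bound vs log concentration plotted to obtain concentrations halving binding for unlabeled estradiol and test compound, giving RBA. Mean of four determinations.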

[2] = biological target: T1, Estrogen receptor (Mus musculus) (UniProt O08537+P19785); assay: Anti-uterotrophic effect in mice at 10 ug; assay type: functional
T1 sequence (O08537 whole entry, looked up): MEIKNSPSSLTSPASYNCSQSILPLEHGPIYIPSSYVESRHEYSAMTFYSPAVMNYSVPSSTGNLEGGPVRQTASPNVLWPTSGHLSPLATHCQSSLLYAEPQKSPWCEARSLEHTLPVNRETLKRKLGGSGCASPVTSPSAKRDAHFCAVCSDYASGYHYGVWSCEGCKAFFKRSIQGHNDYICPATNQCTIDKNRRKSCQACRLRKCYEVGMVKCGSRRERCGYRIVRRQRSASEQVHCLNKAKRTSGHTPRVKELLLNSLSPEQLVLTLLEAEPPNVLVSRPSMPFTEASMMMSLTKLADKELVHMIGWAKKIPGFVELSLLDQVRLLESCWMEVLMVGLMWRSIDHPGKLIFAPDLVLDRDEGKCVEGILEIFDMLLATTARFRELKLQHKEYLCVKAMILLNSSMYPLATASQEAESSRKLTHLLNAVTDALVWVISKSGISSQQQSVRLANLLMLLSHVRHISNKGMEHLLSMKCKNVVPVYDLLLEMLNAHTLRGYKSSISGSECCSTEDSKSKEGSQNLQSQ
T1 sequence (P19785 whole entry, looked up): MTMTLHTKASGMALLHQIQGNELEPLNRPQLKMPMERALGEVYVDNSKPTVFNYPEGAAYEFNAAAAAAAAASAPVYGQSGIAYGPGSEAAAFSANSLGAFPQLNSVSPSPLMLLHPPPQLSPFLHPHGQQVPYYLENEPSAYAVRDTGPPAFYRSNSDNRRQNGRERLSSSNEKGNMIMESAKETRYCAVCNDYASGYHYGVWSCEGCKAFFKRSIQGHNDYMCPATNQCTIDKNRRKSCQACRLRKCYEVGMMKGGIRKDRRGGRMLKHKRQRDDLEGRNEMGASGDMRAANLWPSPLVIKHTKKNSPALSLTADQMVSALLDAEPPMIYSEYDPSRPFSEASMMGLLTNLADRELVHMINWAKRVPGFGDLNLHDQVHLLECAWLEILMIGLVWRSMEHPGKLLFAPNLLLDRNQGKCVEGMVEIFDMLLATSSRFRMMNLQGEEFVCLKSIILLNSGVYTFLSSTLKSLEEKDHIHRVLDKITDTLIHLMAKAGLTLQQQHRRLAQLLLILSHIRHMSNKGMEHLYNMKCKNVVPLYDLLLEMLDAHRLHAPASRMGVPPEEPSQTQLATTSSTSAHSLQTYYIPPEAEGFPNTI
How it was run: (§1)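 Immature female NMRI mice, 20 days old (15.0 ± 2.5 g), randomized into groups of 10. Compound in olive oil (0.1 mL) injected sc daily for 3 days together with estrone; uteri removed 24 h after the last injection, fixed in Bouin's solution, washed, dried and weighed. Effect expressed as uterus dry weight (mg)/body weight (g) × 100; inhibition of estrone-stimulated growth.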

[3] = biological target: T1, Estrogen receptor (Mus musculus); assay: Anti-uterotrophic effect in mice at 30 ug; assay type: functional; how it was run: as §1
[4] = biological target: T1, Estrogen receptor (Mus musculus); assay: Inhibition of estrone-stimulated uterine growth in immature mice at 30 ug; assay type: functional; how it was run: as §1
[5] = biological target: T1, Estrogen receptor (Mus musculus); assay: Anti-uterotrophic effect in mice at 100 ug; assay type: functional; how it was run: as §1
[6] = biological target: T1, Estrogen receptor (Mus musculus); assay: Inhibition of estrone-stimulated uterine growth in immature mice at 10 ug; assay type: functional; how it was run: as §1
[7] = biological target: T1, Estrogen receptor (Mus musculus); assay: Anti-uterotrophic effect in mice at 3 ug; assay type: functional; how it was run: as §1
[8] = biological target: T1, Estrogen receptor (Mus musculus); assay: Inhibition of estrone-stimulated uterine growth in immature mice at 3 ug; assay type: functional; how it was run: as §1
[9] = biological target: T1, Estrogen receptor (Mus musculus); assay: Anti-uterotrophic effect in mice at 0 ug; assay type: functional; how it was run: as §1
[10] = biological target: T1, Estrogen receptor (Mus musculus); assay: Inhibition of estrone-stimulated uterine growth in immature mice at 100 ug; assay type: functional; how it was run: as §1
[11] = biological target: T1, Estrogen receptor (Mus musculus); assay: Inhibition of estrone-stimulated uterine growth in immature mice at 300 ug; assay type: functional; how it was run: as §1
[12] = biological target: T1, Estrogen receptor (Mus musculus); assay: Anti-uterotrophic effect in mice at 300 ug; assay type: functional; how it was run: as §1
[13] = biological target: T1, Estrogen receptor (Mus musculus)

Compound: CC(C)C[C@H](c1ccc(O)cc1)[C@@H](CC(C)C)c1ccc(O)cc1
relative binding affinity (RBA) [1]: 1.5

Compound: CC(C)(C)[C@H](c1ccc(O)cc1)[C@H](c1ccc(O)cc1)C(C)(C)C
relative binding affinity (RBA) [1]: 1.5

Compound: CCC[C@H](c1cccc(O)c1)[C@@H](CCC)c1cccc(O)c1
Effect [2]: 42.1 | inhibition [10]: 37% | Effect [3]: 40.8 | Effect [5]: 34.7 | inhibition [11]: 42% | inhibition ([11]; in the assay text read “30 ug” for “300 ug”): 18% | inhibition [6]: 14% | relative binding affinity (RBA) [1]: 4 | Effect [12]: 33 | Effect [9]: 14.5

Compound: CCC(C)[C@@H](c1ccc(O)cc1)[C@@H](c1ccc(O)cc1)C(C)CC (stereo partly drawn)
relative binding affinity (RBA) [1]: 5

Compound: CCC[C@H](c1ccc(O)cc1)[C@@H](CCC)c1ccc(O)cc1
relative binding affinity (RBA) [1]: 8

Compound: C[C@]12CC[C@@H]3c4ccc(O)cc4CC[C@H]3[C@@H]1CCC2=O
Effect [13]: 46.5

Compound: CC[C@H](c1ccc(O)cc1)[C@@H](CC)c1ccc(O)cc1
relative binding affinity (RBA) [1]: 25

The remaining lines, values ahead:

relative binding affinity (RBA) [1]: 0.7
Compound: CC(C)(C)[C@H](c1cccc(O)c1)[C@H](c1cccc(O)c1)C(C)(C)C

Effect [2]: 34.1 | Effect [3]: 30.2 | inhibition [4]: 51% | Effect [5]: 32.7 | inhibition [5]: 43% | inhibition [6]: 39% | Effect [7]: 40.1 | relative binding affinity (RBA) [1]: 11 | inhibition [8]: 20% | Effect [9]: 14.5
Compound: CC[C@H](c1cccc(O)c1)[C@@H](CC)c1cccc(O)c1

relative binding affinity (RBA) [1]: 3
Compound: CCC(C)[C@@H](c1cccc(O)c1)[C@@H](c1cccc(O)c1)C(C)CC (stereo partly drawn)

relative binding affinity (RBA) [1]: 15
Compound: CC(C)[C@@H](c1cccc(O)c1)[C@@H](c1cccc(O)c1)C(C)C

relative binding affinity (RBA) [1]: 30
Compound: CC(C)[C@@H](c1ccc(O)cc1)[C@@H](c1ccc(O)cc1)C(C)C

Effect [3]: 40.3 | inhibition [4]: 19% | Effect [5]: 37.9 | inhibition [5]: 27% | inhibition [11]: 26% | relative binding affinity (RBA) [1]: 0.5 | Effect [12]: 38.2 | Effect [9]: 14.5
Compound: CC(C)CC(c1cccc(O)c1)[C@H](CC(C)C)c1cccc(O)c1 (single isomer, unassigned)
